Converted amounts (≈) assume the structure as drawn. The source made the active and inactive calls. No cut-off for these calls is given here.
How the values were obtained:
Type in all cases: functional
[1] = tested on: Pseudomonas aeruginosa; assay: Antibacterial activity against multidrug/extremely drug-resistant/colistin-resistant Pseudomonas aeruginosa isolate 91433 after 18 hrs by microtiter dilution assay; settings: isolate 91433, 18 h
Outline: (§1)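 Broth microdilution following CLSI guidelines. An overnight culture was adjusted to 0.5 McFarland in saline, then diluted 1:50 in Mueller-Hinton broth. This inoculum was added in equal volume to 2-fold serial dilutions of agent in MHB and incubated 18 h at 37 °C. MIC was the lowest concentration with no visible growth.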

[2] = tested on: Pseudomonas aeruginosa; assay: Antibacterial activity against Pseudomonas aeruginosa PAO1 assessed as ratio of MIC after 25 serial passages to MIC before 25 serial passages by microtiter dilution assay
Outline: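 Sequential passaging of wild-type PAO1 with single drugs or drug combinations. MIC was tested in MHB for 18 h. Cells from the well at half the MIC were adjusted to 0.5 McFarland in saline, diluted 1:50 in fresh MHB and used for the next MIC test. This was repeated for 25 passages, and the fold change in MIC was plotted against passage number.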

[3] = tested on: Pseudomonas aeruginosa; assay: Antibacterial activity against multidrug/extremely drug-resistant/colistin-susceptible Pseudomonas aeruginosa isolate 100036 after 18 hrs by microtiter dilution assay; settings: isolate 100036, 18 h; outline: as §1
[4] = tested on: Acinetobacter baumannii; assay: Antibacterial activity against multidrug-resistant Acinetobacter baumannii AB030 after 18 hrs by microtiter dilution assay; settings: AB030, 18 h; outline: as §1
[5] = tested on: Pseudomonas aeruginosa; assay: Antibacterial activity against multidrug/extremely drug-resistant/colistin-susceptible Pseudomonas aeruginosa isolate P262-101856 infected in Galleria mellonella assessed as mortality at 75 mg/kg after 24 hrs relative to control; settings: isolate P262-101856, 24 h
Outline: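 Galleria mellonella larvae (about 250 mg, used within 7 days; 15 per group) were injected with 10 µL of XDR P. aeruginosa P262 at 1.0×10^3 CFU/mL. At 2 h they received a single 10 µL injection: monotherapy at 75 mg/kg, or combinations at 12.5+12.5 to 75+75 mg/kg. PBS vehicle served as control. Survival was scored over 24 h at 37 °C.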

[6] = tested on: Pseudomonas aeruginosa; assay: Bactericidal activity against Pseudomonas aeruginosa PAO1 at 0.125 times antibacterial MIC after 6 hrs
[7] = tested on: Acinetobacter baumannii; assay: Antibacterial activity against multidrug-resistant Acinetobacter baumannii AB031 after 18 hrs by microtiter dilution assay; settings: AB031, 18 h; outline: as §1
[8] = tested on: Enterobacter cloacae; assay: Antibacterial activity against multidrug-resistant Enterobacter cloacae 117029 after 18 hrs by microtiter dilution assay; settings: Enterobacter cloacae, 117029, 18 h; outline: as §1
[9] = tested on: Pseudomonas aeruginosa; assay: Antibacterial activity against Pseudomonas aeruginosa PAO1 after 18 hrs by microtiter dilution assay; settings: PAO1, 18 h; outline: as §1
[10] = tested on: Pseudomonas aeruginosa; assay: Antibacterial activity against multidrug/extremely drug-resistant/colistin-susceptible Pseudomonas aeruginosa isolate P264-104354 after 18 hrs by microtiter dilution assay; settings: isolate P264-104354, 18 h; outline: as §1
[11] = tested on: Pseudomonas aeruginosa; assay: Bactericidal activity against Pseudomonas aeruginosa PAO1 at 4 times antibacterial MIC after 6 hrs
Outline: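 Time-kill with P. aeruginosa PAO1. A 0.5 McFarland suspension was diluted 1:50 in LB broth and exposed to agent in PBS (pH 7.2) at 1/2×, 1×, 2× or 4× MIC at 37 °C for 6 h. Samples at 0, 10, 30, 60, 90, 120, 240 and 360 min were serially diluted in PBS, plated on LB agar, and colonies counted after 20 h at 37 °C.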

[12] = tested on: Acinetobacter baumannii; assay: Antibacterial activity against multidrug-resistant Acinetobacter baumannii 110193 after 18 hrs by microtiter dilution assay; settings: Acinetobacter baumannii, 110193, 18 h; outline: as §1
[13] = tested on: Pseudomonas aeruginosa; assay: Antibacterial activity against multidrug/extremely drug-resistant/colistin-susceptible Pseudomonas aeruginosa isolate P262-101856 after 18 hrs by microtiter dilution assay; settings: isolate P262-101856, 18 h; outline: as §1
[14] = tested on: Acinetobacter baumannii; assay: Antibacterial activity against multidrug-resistant Acinetobacter baumannii AB027 after 18 hrs by microtiter dilution assay; settings: AB027, 18 h; outline: as §1
[15] = tested on: Pseudomonas aeruginosa; assay: Antibacterial activity against multidrug/extremely drug-resistant/colistin-susceptible Pseudomonas aeruginosa isolate P259-96918 after 18 hrs by microtiter dilution assay; settings: isolate P259-96918, 18 h; outline: as §1
[16] = tested on: Pseudomonas aeruginosa; assay: Antibacterial activity against multidrug/extremely drug-resistant/colistin-susceptible Pseudomonas aeruginosa isolate 101885 after 18 hrs by microtiter dilution assay; settings: isolate 101885, 18 h; outline: as §1
[17] = tested on: Pseudomonas aeruginosa; assay: Antibacterial activity against multidrug/extremely drug-resistant/colistin-resistant Pseudomonas aeruginosa isolate 101243 after 18 hrs by microtiter dilution assay; settings: isolate 101243, 18 h; outline: as §1
[18] = tested on: Klebsiella pneumoniae; assay: Antibacterial activity against multidrug-resistant Klebsiella pneumoniae 116381 after 18 hrs by microtiter dilution assay; settings: Klebsiella pneumoniae, 116381, 18 h; outline: as §1
[19] = tested on: Enterococcus faecalis; assay: Antibacterial activity against Enterococcus faecalis ATCC 29212 after 18 hrs by microtiter dilution assay; settings: ATCC 29212, 18 h
Outline: (§2)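 Broth microdilution per CLSI. Overnight culture adjusted to 0.5 McFarland in saline, diluted 1:50 in Mueller-Hinton broth, and added to an equal volume of 2-fold serial compound dilutions in MHB. Incubated 18 h at 37 °C. MIC taken as the lowest concentration with no visible growth.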

[20] = tested on: Pseudomonas aeruginosa; assay: Antibacterial activity against gentamicin/tobramycin-resistant Pseudomonas aeruginosa isolate CANWARD-2011 96846 after 18 hrs by microtiter dilution assay; settings: isolate CANWARD-2011 96846, 18 h; outline: as §1
[21] = tested on: Pseudomonas aeruginosa; assay: Induction of cytoplasmic membrane depolarization in Pseudomonas aeruginosa PAO1 up to 1200 secs by diSC3-5 staining based fluorescence assay
Outline: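 Mid-log PAO1 washed in 5 mM HEPES pH 7.4 with 20 mM glucose and resuspended to OD600 0.05. Cells were loaded with 0.2 mM EDTA and 0.4 µM diSC3-5 for 2 h at 37 °C in the dark, then equilibrated with 100 mM KCl for 30 min. Agent was added and fluorescence followed at 622/670 nm; agents tested at 32 µg/mL.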

[22] = tested on: Staphylococcus aureus; assay: Antibacterial activity against Staphylococcus aureus ATCC 29213 after 18 hrs by microtiter dilution assay; settings: ATCC 29213, 18 h; outline: as §1
[23] = tested on: Escherichia coli; assay: Antibacterial activity against gentamicin/tobramycin/ciprofloxacin-resistant Escherichia coli isolate CANWARD-2011 97615 harboring AAC3-2A after 18 hrs by microtiter dilution assay; settings: isolate CANWARD-2011 97615, 18 h; outline: as §1
[24] = tested on: Escherichia coli; assay: Antibacterial activity against Escherichia coli ATCC 25922 after 18 hrs by microtiter dilution assay; settings: ATCC 25922, 18 h; outline: as §1
[25] = tested on: Pseudomonas aeruginosa; assay: Synergistic antibacterial activity against Pseudomonas aeruginosa PAO1 after 18 hrs in presence of rifampicin by checkerboard assay
Outline: (§3)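 Checkerboard in MHB: antibiotic diluted along one axis and adjuvant along the other (10 × 7 matrix). Inoculum was a 1:50 dilution in MHB of a 0.5 McFarland saline suspension; incubated 18 h at 37 °C. Each FIC = concentration in the no-growth well divided by the MIC alone; FIC index = sum of both FICs. ≤0.5 synergy, 0.5–4 no interaction, ≥4 antagonism.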

[26] = tested on: Escherichia coli; assay: Antibacterial activity against gentamicin-resistant Escherichia coli isolate CAN-ICU 61714 after 18 hrs by microtiter dilution assay; settings: isolate CAN-ICU 61714, 18 h; outline: as §1
[27] = tested on: Stenotrophomonas maltophilia; assay: Antibacterial activity against Stenotrophomonas maltophilia isolate CAN-ICU 62584 after 18 hrs by microtiter dilution assay; settings: isolate CAN-ICU 62584, 18 h; outline: as §2
[28] = tested on: Pseudomonas aeruginosa; assay: Induction of outer membrane permeabilization in Pseudomonas aeruginosa PAO1 at 32 ug/ml after 30 mins by CFDASE staining based fluorescence assay
Outline: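 Log-phase PAO1 washed in PBS, brought to OD600 0.5 and loaded with 100 µM CFDASE for 30 min at 37 °C, then washed. Cells were exposed to agent for 30 min at 37 °C and supernatant fluorescence read at 488/520 nm. Untreated cells were subtracted; 1% Triton X-100 served as positive control.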

[29] = tested on: Pseudomonas aeruginosa; assay: Disruption of proton motive force in Pseudomonas aeruginosa PAO1 cytoplasmic membrane assessed as repression of bacterial swimming motility after 20 hrs
Outline: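 Swim plates of 0.3% agar with tryptone 5 g/L and NaCl 2.5 g/L, agent mixed into the medium and plates dried 2 h. PAO1 at 1.0 McFarland in 0.85% saline was point-inoculated at the center, and plates incubated 20 h at 37 °C before swim diameter was imaged.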

[30] = tested on: Acinetobacter baumannii; assay: Antibacterial activity against Acinetobacter baumannii isolate CAN-ICU 63169 after 18 hrs by microtiter dilution assay; settings: isolate CAN-ICU 63169, 18 h; outline: as §2
[31] = tested on: Klebsiella pneumoniae; assay: Antibacterial activity against Klebsiella pneumoniae ATCC 13883 after 18 hrs by microtiter dilution assay; settings: ATCC 13883, 18 h; outline: as §2
[32] = tested on: Pseudomonas aeruginosa; assay: Antibacterial activity against gentamicin-resistant Pseudomonas aeruginosa isolate CAN-ICU 62308 after 18 hrs by microtiter dilution assay; settings: isolate CAN-ICU 62308, 18 h; outline: as §1
[33] = tested on: Streptococcus pneumoniae; assay: Antibacterial activity against Streptococcus pneumoniae ATCC 49619 after 18 hrs by microtiter dilution assay; settings: ATCC 49619, 18 h; outline: as §2
[34] = tested on: Staphylococcus epidermidis; assay: Antibacterial activity against methicillin-resistant Staphylococcus epidermidis isolate CAN-ICU 61589 after 18 hrs by microtiter dilution assay; settings: isolate CAN-ICU 61589, 18 h; outline: as §1
[35] = tested on: Pseudomonas aeruginosa; assay: Antibacterial activity against Pseudomonas aeruginosa ATCC 27853 after 18 hrs by microtiter dilution assay; settings: ATCC 27853, 18 h; outline: as §2
[36] = tested on: Escherichia coli; assay: Antibacterial activity against amikacin-resistant Escherichia coli isolate CAN-ICU 63074 after 18 hrs by microtiter dilution assay; settings: isolate CAN-ICU 63074, 18 h; outline: as §1
[37] = tested on: Staphylococcus aureus; assay: Antibacterial activity against methicillin resistant Staphylococcus aureus ATCC 33592 after 18 hrs by microtiter dilution assay; settings: ATCC 33592, 18 h; outline: as §1
[38] = tested on: Enterococcus faecium; assay: Antibacterial activity against Enterococcus faecium ATCC 27270 after 18 hrs by microtiter dilution assay; settings: ATCC 27270, 18 h; outline: as §2
[39] = tested on: Staphylococcus epidermidis; assay: Antibacterial activity against methicillin-susceptible Staphylococcus epidermidis isolate CANWARD-2008 81388 after 18 hrs by microtiter dilution assay; settings: isolate CANWARD-2008 81388, 18 h; outline: as §1
[40] = tested on: Pseudomonas aeruginosa; assay: Synergistic antibacterial activity against Pseudomonas aeruginosa PAO1 after 18 hrs in presence of minocycline by checkerboard assay; outline: as §3

CN(C)c1ccc(O)c2c1C[C@H]1C[C@H]3[C@H](N(C)C)C(O)=C(C(N)=O)C(=O)[C@@]3(O)C(O)=C1C2=O [MINOCYCLINE]
MIC [1]: 64 µg/mL (≈ 140 µM)
Ratio [2]: 16
MIC [3]: 32 µg/mL (≈ 69.9 µM)
MIC [4]: 4 µg/mL (≈ 8.74 µM)
mortality at 75 mg/kg [5]: 100%
Activity [6]: inactive
MIC [7]: 2 µg/mL (≈ 4.37 µM)
MIC [8]: 128 µg/mL (≈ 280 µM)
MIC [9]: 8 µg/mL (≈ 17.5 µM)
MIC [10]: 64 µg/mL (≈ 140 µM)
Activity [11]: Active
MIC [12]: 2 µg/mL (≈ 4.37 µM)
MIC [13]: 256 µg/mL (≈ 560 µM)
MIC [14]: 1 µg/mL (≈ 2.19 µM)
MIC [15]: 32 µg/mL (≈ 69.9 µM)
MIC [16]: 32 µg/mL (≈ 69.9 µM)
MIC [17]: 4 µg/mL (≈ 8.74 µM)
MIC [18]: 128 µg/mL (≈ 280 µM)

CCCCCCCCCCCCN(Cc1c2ccccc2c(Cl)c2ccccc12)C(=O)[C@@H](N)CCCCN.O=C(O)C(F)(F)F.O=C(O)C(F)(F)F
MIC [19]: 32 µg/mL
MIC [20]: > 128 µg/mL
Activity [21]: Dose-dependent effect
MIC [22]: 32 µg/mL
MIC [1]: 256 µg/mL
MIC [23]: 64 µg/mL
MIC [24]: 64 µg/mL
Activity [25]: inactive
MIC [26]: 128 µg/mL
MIC [27]: > 128 µg/mL
MIC [3]: 256 µg/mL
Activity [28]: inactive
Activity [29]: Dose-dependent effect
MIC [30]: 128 µg/mL
MIC [31]: > 128 µg/mL
MIC [32]: 128 µg/mL
MIC [33]: 32 µg/mL
MIC [9]: 256 µg/mL
MIC [10]: 128 µg/mL
MIC [34]: 8 µg/mL
MIC [13]: 128 µg/mL
MIC [35]: > 128 µg/mL
MIC [36]: 64 µg/mL
MIC [15]: 64 µg/mL
MIC [16]: 128 µg/mL
MIC [17]: 64 µg/mL
MIC [37]: 64 µg/mL
MIC [38]: 8 µg/mL
MIC [39]: 8 µg/mL
Activity [40]: inactive

— ChEMBL document CHEMBL4014308, “Amphiphilic Tobramycin-Lysine Conjugates Sensitize Multidrug Resistant Gram-Negative Bacteria to Rifampicin and Minocycline” (J Med Chem, 2017)
